Assay results pooled from the literature.
Lines come from different studies, so protocols differ.
Target: Serine/threonine-protein kinase SIK1 (SIK1, Homo sapiens, UniProt P57059)

With `CC(C)(C)c1nc(-c2cccc(NS(=O)(=O)c3c(F)cccc3F)c2F)c(-c2ccnc(N)n2)s1` the remaining activity was 98% (enzyme activity; inhibitor; radiometric; 1 µM).
With `O=C(Nc1cnn(-c2csc(C(=O)NC3COC3)c2)c1)Nc1c(F)cccc1Cl` the remaining activity was 98.3% (enzyme activity; inhibitor; 5 µM).
The inhibition of `Cc1ccc(Nc2nccc(N(C)c3ccc4c(C)n(C)nc4c3)n2)cc1S(N)(=O)=O` is reported as 13% (enzyme activity; inhibitor; 0.3 µM).
For `COc1cc(Cl)c(C(=O)N[C@@H](CN[C@H]2CC[C@@H](N)CC2)Cc2ccc(C#N)cc2)cc1-c1ccc(CN[C@H](C)c2ccc(C)cc2)o1`, the remaining activity was 97% (enzyme activity; inhibitor; 1 µM).
`CN(c1nccc(-c2cnn3ncccc23)n1)C1CC1` gave a remaining binding of 100% (binding; 1 µM).
With `O=C(Nc1cnn(-c2csc(C(=O)NC3COC3)c2)c1)Nc1ccccc1Cl` the remaining activity was 102% (enzyme activity; inhibitor; 5 µM).
The activity vs control of `Cc1cc(NC(=O)c2cccc3cc(-c4cccc5[nH]nc(N)c45)ccc23)ccc1F` is reported as 103% (enzyme activity; inhibitor; 0.1 µM).
`CC(C)(C)c1nc2c(s1)c1nc(N)ncc1c1ccc(NS(=O)(=O)c3c(F)cccc3F)c(F)c12` gave a remaining activity of 90% (enzyme activity; inhibitor; radiometric; 1 µM).
The remaining activity of `Cc1ccc(C(=O)Nc2ccc(CN3CCN(C)CC3)c(C(F)(F)F)c2)cc1C#Cc1cnc2cccnn12` is reported as 57% (enzyme activity; inhibitor; 23.5 nM).
`Cc1cnn2ncc(-c3ccnc(N(C)C)n3)c2c1` has a remaining binding of 100% (binding; 1 µM).
`Cc1cnc(NC2CCOCC2)nc1-n1cnc(C(=O)NC(CN)c2cc(F)cc(Cl)c2)c1` (centres unmarked) gave a remaining activity of 109% (enzyme activity; inhibitor; radiometric; 1 µM).
For `CN(CCCC(F)(F)F)c1nccc(-c2cnn3ncccc23)n1`, the remaining binding was 100% (binding; 1 µM).
For `CCN1CCN(Cc2ccc(NC(=O)c3ccc(C)c(Oc4ccnc5[nH]ccc45)c3)cc2C(F)(F)F)CC1`, the inhibition was -51.3% (target engagement in cells; inhibitor; chemoproteomics; Huh-7; 1 µM).
With `CC(C)(O)[C@H]1CC[C@H](Nc2ccc3ncc(-c4cccc(C(F)(F)F)c4)n3n2)CC1` the remaining activity was 62.8% (enzyme activity; inhibitor; 1 µM).
